According to ChEMBL document CHEMBL1131222, “Novel thieno[2,3-d][1,3]oxazin-4-ones as inhibitors of human leukocyte elastase” (J Med Chem, 1998):

What was measured:
[1] = biological target: T1, Neutrophil elastase (Homo sapiens, UniProt P08246); experiment: Steady state inhibition constant for Human Leukocyte Elastase inhibition
T1 sequence (P08246 whole entry): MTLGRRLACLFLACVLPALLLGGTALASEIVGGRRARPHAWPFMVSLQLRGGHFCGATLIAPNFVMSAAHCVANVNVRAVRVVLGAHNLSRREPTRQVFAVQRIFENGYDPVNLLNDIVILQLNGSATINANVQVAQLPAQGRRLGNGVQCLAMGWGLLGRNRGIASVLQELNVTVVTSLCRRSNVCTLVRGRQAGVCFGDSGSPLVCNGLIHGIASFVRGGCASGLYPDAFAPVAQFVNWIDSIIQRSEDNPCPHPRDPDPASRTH
Summary of the method: (§1)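 Progress-curve assay at 25 °C with HLE purified from human leukocytes, in 50 mM sodium phosphate, 500 mM NaCl, pH 7.8. Substrate was MeOSuc-Ala-Ala-Pro-Val-pNA (200 μM final, 405 nm, 30–75 min) or, for a few inhibitors, Suc-Ala-Ala-Pro-Val-AMC (125 μM final, ex 340/em 460 nm, 4–5 min). […] Curves were fitted by slow-binding kinetics (k_obs = k_on'[I] + k_off).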

[2] = Alkaline hydrolysis rate (logk-OH); format: ADME; details: 50 mM CAPS, pH 10.5 or 11.5, 25 °C
Summary of the method: (§2)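 Thienooxazinone loss followed spectrophotometrically at a fixed wavelength (330–355 nm) in 50 mM CAPS, pH 10.5 or 11.5, 25 °C. Final inhibitor concentration 10–25 μM, 5% final DMSO. Curves analysed as first-order reactions. For some compounds at pH 10.5, reverse-phase HPLC aliquots were taken every 3 h over 24 h, with peak areas at 240 nm fitted to a first-order equation.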

[3] = biological target: T1, Neutrophil elastase; experiment: Negative logarithm of steady state constant Ki for enzyme-inhibitor complex Human Leukocyte Elastase inhibition; summary of the method: as §1
[4] = Alkaline hydrolysis rate (k-OH); format: ADME; summary of the method: as §2
[5] = biological target: T2, Neutrophil elastase (Homo sapiens) (UniProt P08246); experiment: Second order rate constant for enzyme-inhibitor complex Human Leukocyte Elastase inhibition was determined; summary of the method: as §1
T2 sequence (whole entry): T1 sequence (P08246 whole entry)

[6] = biological target: T2, Neutrophil elastase (Homo sapiens)

Compound	Ki [1] [nM]	Log kOH- [2]	Ki [3] [nM]	kOH- [4] [M⁻¹ s⁻¹]	Kon (10e3* M-1 s-1) [5]	kon (10e3* M-1 s-1) [5]	koff [6]
CC(C)COc1nc2sc3c(c2c(=O)o1)CCCC3	51	0.26	51.3	1.83			
CCSc1nc2sc(C)c(C)c2c(=O)o1	2.73	0.1	2.75	1.27			
Cc1sc2nc(N(C)C3CCCCC3)oc(=O)c2c1C		-1.11		0.077	< 0.8		
CN(c1nc2sc3c(c2c(=O)o1)CCCC3)C1CCCCC1						< 0.6	
Cc1sc2nc(OCC(C)C)oc(=O)c2c1C	133	0.41	135	2.55			
CCOc1nc2scc(C(C)C)c2c(=O)o1	5.61	0.47	5.62	2.98			
CCN(CC)c1nc2sc(C)c(C)c2c(=O)o1		-1.63		0.023		< 0.6	
COC(=O)CSc1nc2sc(C)c(C)c2c(=O)o1	238	0.01	240	1.03		0.685	1.63
CCCOc1nc2sc3c(c2c(=O)o1)CCCC3	1.43	0.44	1.45	2.75			
CCN(CC)c1nc2sc3c(c2c(=O)o1)CCCC3	16.3	-1.59	16.2	0.025			
CC(C)Nc1nc2sccc2c(=O)o1	41.8	-0.48	41.7	0.332			
O=c1oc(SCc2ccccc2)nc2sc3c(c12)CCCC3	290	-0.45	288	0.355			
CCSc1nc2sc3c(c2c(=O)o1)CCCC3	5.7	-0.22	5.75	0.59			
CCOc1nc2sc(C)c(C)c2c(=O)o1	10.7	0.45	10.7	2.82			
Cc1sc2nc(SCc3ccccc3)oc(=O)c2c1C	101	-0.16	100	0.69			
COC(=O)CSc1nc2sc3c(c2c(=O)o1)CCCC3	17.9	-0.04	17.8	0.92			
CSc1nc2sc3c(c2c(=O)o1)CCCC3	5.74	0.21	5.75	1.63		272	15.6
CC(C)Nc1nc2sc3c(c2c(=O)o1)CCCC3	145	-0.49	145	0.323			
O=c1oc(N2CCOCC2)nc2sc3c(c12)CCCC3		-1.08		0.083		< 0.8	
Cc1sc2nc(NC(C)C)oc(=O)c2c1C	75.5	-1.14	75.9	0.073		1.13	0.85
CCOc1nc2sc3c(c2c(=O)o1)CCCC3	1.36	0.44	1.35	2.77			
CSc1nc2sc(C)c(C)c2c(=O)o1	35	0.22	34.7	1.65			
CCCOc1nc2sc(C)c(C)c2c(=O)o1	4.02	0.39	3.98	2.48			
Cc1sc2nc(N3CCOCC3)oc(=O)c2c1C		-1.07		0.085		< 0.6	
